Values belong to the molecule of their own block, whether it stands above or below them.
Assays:
[1] = Cytotoxicity against mouse Hepa-1c1c7 cells after 48 hrs by MTT assay; assay type: cell-based; details: hepa-1c1c7, 48 h
Method in brief: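 Murine hepatoma cells in α-MEM with 10% heat- and charcoal-treated fetal calf serum, passages 6–17; MTT read-out as for the cancer lines but with 48 h compound exposure. Highest concentration tested 25 µM. IC50 from survival-versus-concentration curve; mean and SD, n = 3.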

[2] = molecular target: NAD(P)H dehydrogenase [quinone] 1 (Mus musculus) (UniProt Q64669); assay: Induction of NQO1 activity in mouse Hepa-1c1c7 cells assessed as induction ratio at 5 uM after 48 hrs by MTT assay relative to control; assay type: cell-based
Method in brief: (§1)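 Hepa1c1c7 cells, 10,000 per well, 24 h, were then treated 48 h (DMSO ≤0.5%). Digitonin/EDTA lysates were assayed for menadione-dependent MTT-formazan formation using a G6P/G6PDH NADPH-generating mix with FAD at pH 7.4. The reaction ran 5 min, was stopped with dicoumarol, and read at A590. Degree of induction = (A test − blank)/(A control − blank). Ratios were read off the induction–concentration plot at the EROD test concentration.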

CYP1A1 [3] = molecular target: T1, CYP1A1 (Mus musculus, UniProt P00184); assay: Induction of CYP1A1 activity in mouse Hepa-1c1c7 cells assessed as induction ratio at 5 uM after 48 hrs by EROD assay relative to control; assay type: ADME, cell-based
T1 sequence (P00184 whole entry): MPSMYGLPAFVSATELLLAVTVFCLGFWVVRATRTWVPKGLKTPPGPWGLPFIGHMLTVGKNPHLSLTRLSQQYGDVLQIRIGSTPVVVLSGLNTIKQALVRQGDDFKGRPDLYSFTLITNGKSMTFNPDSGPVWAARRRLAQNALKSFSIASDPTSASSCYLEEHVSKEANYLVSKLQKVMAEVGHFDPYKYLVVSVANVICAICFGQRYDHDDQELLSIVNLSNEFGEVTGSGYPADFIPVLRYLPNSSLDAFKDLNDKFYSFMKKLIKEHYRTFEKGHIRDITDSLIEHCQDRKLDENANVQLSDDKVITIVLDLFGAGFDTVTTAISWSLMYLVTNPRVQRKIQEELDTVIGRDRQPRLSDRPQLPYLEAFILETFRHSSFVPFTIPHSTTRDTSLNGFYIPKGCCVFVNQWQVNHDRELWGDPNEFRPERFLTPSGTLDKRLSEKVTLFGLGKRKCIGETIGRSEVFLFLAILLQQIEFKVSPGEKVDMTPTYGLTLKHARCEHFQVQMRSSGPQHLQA
Method in brief: (§2)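 Hepa1c1c7 cells were seeded at 10,000 per well and grown 24 h. They were then exposed 48 h to compound (final DMSO 0.5% v/v) at about 4 × the NQO1 CD. After a PBS wash, cells got 5 µM 7-ethoxyresorufin plus 2 mM salicylamide in medium, 37 °C, 40 min. Resorufin was read at ex 530/em 590 nm, corrected for compound fluorescence. Ratio = (F treated − blank)/(F DMSO control − blank); mean ± SD, n = 3.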

[4] = molecular target: NAD(P)H dehydrogenase [quinone] 1 (Mus musculus) (UniProt Q64669); assay: Induction of NQO1 activity in mouse Hepa-1c1c7 cells assessed as induction ratio at 1 uM after 48 hrs by MTT assay relative to control; assay type: cell-based; method in brief: as §1
CYP1A1 [5] = molecular target: T1, CYP1A1; assay: Induction of CYP1A1 activity in mouse Hepa-1c1c7 cells assessed as induction ratio at 1 uM after 48 hrs by EROD assay relative to control; assay type: ADME, cell-based
Method in brief: (§3)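 About 10,000 Hepa1c1c7 cells/well cultured 24 h, then compound (0.5% DMSO final) for 48 h, at roughly 4 × the concentration doubling NQO1 activity. After PBS wash, cells given 5 µM 7-ethoxyresorufin plus 2 mM salicylamide, 37 °C, 40 min; resorufin fluorescence ex 530/em 590 nm, corrected for compound fluorescence. Ratio = (treated − blank)/(DMSO control − blank); mean ± SD, n = 3.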

CYP1A1 [6] = molecular target: T1, CYP1A1; assay: Induction of CYP1A1 activity in mouse Hepa-1c1c7 cells assessed as induction ratio at 2.5 uM after 48 hrs by EROD assay relative to control; assay type: ADME, cell-based; method in brief: as §2
[7] = molecular target: NAD(P)H dehydrogenase [quinone] 1 (Mus musculus) (UniProt Q64669); assay: Induction of NQO1 activity in mouse Hepa-1c1c7 cells assessed as induction ratio at 2.5 uM after 48 hrs by MTT assay relative to control; assay type: cell-based; method in brief: as §1
CYP1A1 [8] = molecular target: T1, CYP1A1; assay: Induction of CYP1A1 activity in mouse Hepa-1c1c7 cells assessed as induction ratio at 20 uM after 48 hrs by EROD assay relative to control; assay type: ADME, cell-based; method in brief: as §2
[9] = molecular target: NAD(P)H dehydrogenase [quinone] 1 (Mus musculus) (UniProt Q64669); assay: Induction of NQO1 activity in mouse Hepa-1c1c7 cells assessed as induction ratio at 20 uM after 48 hrs by MTT assay relative to control; assay type: cell-based; method in brief: as §1
HCT-116 [10] = assay: Antiproliferative activity against human HCT116 cells after 72 hrs by MTT assay; assay type: functional, cell-based; details: HCT-116, 72 h
Method in brief: (§4)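 Cells seeded at 10,000 (MCF7), 4000 (HCT116) or 5000 (CCL186) per well and grown 24 h; MCF7 and CCL186 in EMEM with pyruvate, glutamine, 10% FBS; HCT116 in McCoy's 5A with 10% FBS. Compounds from DMSO stocks (≤1% DMSO final), 72 h exposure; MTT 0.5 mg/ml for 3 h, formazan in DMSO read at 590 nm. IC50 from sigmoidal survival curve, three separate occasions.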

MCF7 [11] = assay: Antiproliferative activity against human MCF7 cells after 72 hrs by MTT assay; assay type: functional, cell-based; details: MCF7, 72 h; method in brief: as §4
[12] = Antiproliferative activity against human CCL186 cells after 72 hrs by MTT assay; assay type: cell-based; details: CCL186, 72 h; method in brief: as §4
MCF7 [13] = assay: Selectivity ratio of IC50 for human CCL186 cells to IC50 for human MCF7 cells
Method in brief: (§5)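 MTT assay. MCF7 and CCL186 cells were grown in EMEM/10% FBS, HCT116 in McCoy's 5A/10% FBS. Seeding was 10,000 (MCF7), 4000 (HCT116) and 5000 (CCL186) cells per well, 24 h. Compound exposure was 72 h, DMSO ≤1% final. MTT 0.5 mg/ml for 3 h, formazan dissolved in DMSO, A590. IC50 came from sigmoidal survival curves, with 3 separate occasions per concentration. Ratio = IC50 CCL186 / IC50 of the cancer line.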

[14] = Selectivity ratio of IC50 for human CCL186 cells to IC50 for human HCT116 cells; assay type: ADME, cell-based, HCT-116; details: CCL186 cells and HCT116 cells, read-out: Ratio IC50; method in brief: as §5
HCT-116 [15] = assay: Cell cycle arrest in human HCT116 cells released from G1 block assessed as accumulation at sub G1 phase at 15 uM after 24 hrs by flow cytometry; assay type: functional
HCT-116 [16] = assay: Cell cycle arrest in human HCT116 cells released from G2 block assessed as accumulation at sub G1 phase at 15 uM after 24 hrs by flow cytometry; assay type: functional
HCT-116 [17] = assay: Cell cycle arrest in human HCT116 cells released from G1 block assessed as accumulation at G1 phase at 15 uM after 24 hrs by flow cytometry; assay type: functional
HCT-116 [18] = assay: Cell cycle arrest in human HCT116 cells released from G2 block assessed as accumulation at G1 phase at 15 uM after 24 hrs by flow cytometry; assay type: functional
HCT-116 [19] = assay: Cell cycle arrest in human HCT116 cells released from G1 block assessed as accumulation at S phase at 15 uM after 24 hrs by flow cytometry; assay type: functional
HCT-116 [20] = assay: Cell cycle arrest in human HCT116 cells released from G2 block assessed as accumulation at S phase at 15 uM after 24 hrs by flow cytometry; assay type: functional
HCT-116 [21] = assay: Cell cycle arrest in human HCT116 cells released from G1 block assessed as accumulation at G2/M phase at 15 uM after 24 hrs by flow cytometry; assay type: functional
HCT-116 [22] = assay: Cell cycle arrest in human HCT116 cells released from G2 block assessed as accumulation at G2/M phase at 15 uM after 24 hrs by flow cytometry; assay type: functional
CYP1A1 [23] = molecular target: T1, CYP1A1; assay: Induction of CYP1A1 activity in mouse Hepa-1c1c7 cells assessed as induction ratio at 0.5 uM after 48 hrs by EROD assay relative to control; assay type: ADME, cell-based; method in brief: as §3
[24] = molecular target: NAD(P)H dehydrogenase [quinone] 1 (Mus musculus) (UniProt Q64669); assay: Induction of NQO1 activity in mouse Hepa-1c1c7 cells assessed as induction ratio at 0.5 uM after 48 hrs by MTT assay relative to control; assay type: cell-based; method in brief: as §1
CYP1A1 [25] = molecular target: T1, CYP1A1; assay: Induction of CYP1A1 activity in mouse Hepa-1c1c7 cells assessed as induction ratio at 7.5 uM after 48 hrs by EROD assay relative to control; assay type: ADME, cell-based; method in brief: as §2
[26] = molecular target: NAD(P)H dehydrogenase [quinone] 1 (Mus musculus) (UniProt Q64669); assay: Induction of NQO1 activity in mouse Hepa-1c1c7 cells assessed as induction ratio at 7.5 uM after 48 hrs by MTT assay relative to control; assay type: cell-based; method in brief: as §1

Sequence of NAD(P)H dehydrogenase [quinone] 1 (Mus musculus) (Q64669 whole entry): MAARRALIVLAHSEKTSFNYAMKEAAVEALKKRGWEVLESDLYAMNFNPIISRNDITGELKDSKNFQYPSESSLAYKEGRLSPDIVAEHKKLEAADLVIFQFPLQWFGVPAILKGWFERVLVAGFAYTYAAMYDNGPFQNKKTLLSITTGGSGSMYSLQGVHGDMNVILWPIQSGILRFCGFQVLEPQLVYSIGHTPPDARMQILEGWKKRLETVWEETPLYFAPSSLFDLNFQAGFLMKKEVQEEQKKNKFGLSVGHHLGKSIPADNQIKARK

Ratio [2]: 4.5
fold induction at 48 h, 5 µM (CYP1A1 [3]): 1.04
SMILES: COc1ccc(/C=C2/C(=O)Nc3ccccc32)cc1
IC50 [1]: > 25 µM

Ratio [4]: 4.33
fold induction at 48 h, 1 µM (CYP1A1 [5]): 1.28
SMILES: O=C1Nc2ccccc2/C1=C\c1c[nH]c2ccccc12
IC50 [1]: > 25 µM

Ratio [4]: 4.04
fold induction at 48 h, 1 µM (CYP1A1 [5]): 1.08
SMILES: Cc1cccc(/C=C2/C(=O)Nc3ccccc32)c1
IC50 [1]: > 25 µM

Ratio [2]: 2.64
fold induction at 48 h, 5 µM (CYP1A1 [3]): 1.08
SMILES: COc1ccc(/C=C2/C(=O)N(C)c3ccccc32)cc1O
IC50 [1]: 15.5 µM

Ratio [2]: 5.13
fold induction at 48 h, 5 µM (CYP1A1 [3]): 1.01
SMILES: O=C1Nc2ccccc2/C1=C\c1ccccc1
IC50 [1]: > 25 µM

Ratio [2]: 4.78
fold induction at 48 h, 5 µM (CYP1A1 [3]): 1.18
SMILES: COc1cccc(/C=C2/C(=O)N(C)c3ccccc32)c1
IC50 [1]: > 25 µM

fold induction at 48 h, 0.5 µM (CYP1A1 [23]): 2.66
Ratio [24]: 3.13
SMILES: COc1ccc(/C=C2/C(=O)Nc3ccccc32)cc1O
IC50 [1]: 11.9 µM

Ratio [2]: 4.45
fold induction at 48 h, 5 µM (CYP1A1 [3]): 1.66
SMILES: Cc1ccccc1/C=C1/C(=O)Nc2ccccc21
IC50 [1]: > 25 µM

fold induction at 48 h, 0.5 µM (CYP1A1 [23]): 1.21
Ratio [24]: 4.47
SMILES: O=C1Nc2ccccc2/C1=C\c1cccc(Cl)c1
IC50 [1]: 5.9 µM

fold induction at 48 h, 7.5 µM (CYP1A1 [25]): 1.08
Ratio [26]: 4.96
SMILES: CCc1ccc(/C=C2/C(=O)Nc3ccccc32)cc1
IC50 [1]: > 25 µM

The remaining lines, values behind:

SMILES: N#Cc1ccc(/C=C2/C(=O)Nc3ccccc32)cc1
IC50 [1]: > 25 µM

SMILES: Cc1ccc(CC2C(=O)Nc3ccccc32)cc1 (centres undefined)
IC50 [1]: > 25 µM

SMILES: COc1cccc(/C=C2/C(=O)Nc3ccc(Cl)cc32)c1
fold induction at 48 h, 2.5 µM (CYP1A1 [6]): 1.32
IC50 [1]: 17.5 µM
Ratio [7]: 4.34

SMILES: COc1ccccc1/C=C1/C(=O)Nc2ccccc21
IC50 [1]: > 25 µM
Ratio [4]: 4.03
fold induction at 48 h, 1 µM (CYP1A1 [5]): 2.48

SMILES: COc1cccc(CC2C(=O)Nc3ccccc32)c1 (centres undefined)
fold induction at 48 h, 20 µM (CYP1A1 [8]): 1.78
IC50 [1]: > 25 µM
Ratio [9]: 2.23

SMILES: COc1cc(/C=C2/C(=O)Nc3ccccc32)cc(OC)c1
IC50 (HCT-116 [10]): 5.8 µM
IC50 (MCF7 [11]): 10.5 µM
IC50 [12]: 23.6 µM
Ratio IC50 (MCF7 [13]): 4.1
selectivity ratio [14]: 2.2
IC50 [1]: 16 µM

SMILES: COc1cc(/C=C2/C(=O)Nc3ccccc32)cc(OC)c1OC
Activity (HCT-116 [15]): 3.78%
Activity (HCT-116 [16]): 4.13%
Activity (HCT-116 [17]): 56.85%
Activity (HCT-116 [18]): 42.06%
Activity (HCT-116 [19]): 21.42%
Activity (HCT-116 [20]): 16.84%
Activity (HCT-116 [21]): 18.54%
Activity (HCT-116 [22]): 36.45%
IC50 [1]: > 25 µM

SMILES: COc1ccc(/C=C2/C(=O)Nc3ccccc32)c(O)c1
fold induction at 48 h, 2.5 µM (CYP1A1 [6]): 2.35
IC50 [1]: > 25 µM
Ratio [7]: 3.59

Source: ChEMBL document CHEMBL1153905, “Functionalized 3-benzylidene-indolin-2-ones: inducers of NAD(P)H-quinone oxidoreductase 1 (NQO1) with antiproliferative activity” (Bioorg Med Chem, 2009)
